Data taken from ChEMBL document CHEMBL1156038 (J Med Chem, 2009).
Calls of active or inactive are those of the source. The rule behind the calls is not given here.

Key:
[1] = Displacement of [3H]adenine from adenine 1 receptor in HEK293 cells by liquid scintillation counting; format: cell-based, Homo sapiens
[2] = test system: HEK293; experiment: Selectivity ratio of Ki for adenine 1 receptor in HEK293 cells to Ki for adenine 1 receptor in rat brain cortical membrane; format: cell-based
[3] = species: Rattus norvegicus; experiment: Inhibition of [3H]adenine binding to adenine 1 receptor in rat brain cortical membrane at 100 uM by liquid scintillation counting; format: cell membranes
Summary of the method: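 Aqueous solutions were autoclaved or heated >90 °C for ≥10 min to destroy bacterial binding sites. […] Filtered on GF/B with ice-cold Tris washes, then scintillation counted. Percent inhibition ± SEM.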

[4] = test system: HEK293; experiment: Inhibition of [3H]adenine binding to adenine 1 receptor in HEK293 cells at 100 uM by liquid scintillation counting; format: cell-based; details: Homo sapiens
[5] = test system: 1321-N1; experiment: Inhibition of [3H]adenine uptake at rat adenine 1 receptor expressed in human 1321N1 cells at 1 mM after 1 min by liquid scintillation counting; format: cell-based
[6] = (§1) Agonist activity at rat adenine 1 receptor expressed in human 1321N1 cells assessed as inhibition of isoproterenol-induced [3H]cAMP formation by scintillation counting; format: functional, cell-based
[7] = test system: 1321-N1; experiment: as §1; format: functional, cell-based
[8] = Agonist activity at rat adenine 1 receptor expressed in human 1321N1 cells assessed as inhibition of isoproterenol-induced [3H]cAMP formation at 1 uM by scintillation counting; format: functional
[9] = species: Rattus norvegicus; experiment: Inhibition of [3H]adenine binding to adenine 1 receptor in rat brain cortical membrane at 30 uM by liquid scintillation counting; format: cell membranes
[10] = test system: 1321-N1; experiment: Inhibition of [3H]adenine uptake at rat adenine 1 receptor expressed in human 1321N1 cells at 100 uM after 1 min by liquid scintillation counting; format: cell-based
[11] = test system: 1321-N1; experiment: Activity at rat adenine 1 receptor expressed in human 1321N1 cells assessed as complete inhibition of cAMP formation at 250 uM; format: cell-based
Summary of the method: (§2)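 1321N1 astrocytoma cells stably expressing rat Ade1R (retroviral pLXSN, G418 800 μg/mL), grown on 24-well plates. Cells washed and held 2 h at 37 °C in HBSS pH 7.3. Compound added together with 3 nM isoproterenol for 10 min at 37 °C, then stopped with hot EDTA/Triton lysis. cAMP measured by [3H]cAMP competition with calf adrenal binding protein and filtration, read against a 0–40 pmol standard curve. Result given as % of isoproterenol alone; n = 3.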

[12] = test system: 1321-N1; experiment: Agonist activity at rat adenine 1 receptor expressed in human 1321N1 cells assessed as inhibition of isoproterenol-induced [3H]cAMP formation at 30 uM by scintillation counting; format: functional, cell-based; summary of the method: as §2
[13] = test system: 1321-N1; experiment: Agonist activity at rat adenine 1 receptor expressed in human 1321N1 cells assessed as inhibition of isoproterenol-induced [3H]cAMP formation at 250 uM by scintillation counting; format: functional, cell-based; summary of the method: as §2
[14] = Agonist activity at rat adenine 1 receptor expressed in human 1321N1 cells assessed as inhibition of isoproterenol-induced [3H]cAMP formation at 250 uM by scintillation counting relative to adenine; format: functional; summary of the method: as §2
[15] = test system: 1321-N1; experiment: Antagonist activity at rat adenine 1 receptor expressed in human 1321N1 cells assessed as change in adenine IC50 for inhibition of isoproterenol-induced [3H]cAMP formation at 10 uM by scintillation counting; format: functional, cell-based
Summary of the method: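 Retrovirally transduced 1321N1 astrocytoma cells stably expressing rat Ade1R, 24-well culture, washed and preincubated in Hepes-buffered HBSS pH 7.3, 2 h, 37 °C. […] Hot EDTA/Triton lysis. cAMP measured by competition with [3H]cAMP for calf adrenal binding protein, filtered, scintillation counting.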

[16] = test system: 1321-N1; experiment: Agonist activity at rat adenine 1 receptor expressed in human 1321N1 cells assessed as inhibition of isoproterenol-induced [3H]cAMP formation at 500 uM by scintillation counting; format: functional, cell-based; summary of the method: as §2
[17] = test system: HEK293; experiment: Selectivity ratio of Ki for adenine 1 receptor in rat brain cortical membrane to Ki for adenine 1 receptor in HEK293 cells; format: cell-based
[18] = species: Rattus norvegicus; experiment: Inhibition of [3H]adenine binding to adenine 1 receptor in rat brain cortical membrane at 250 uM by liquid scintillation counting; format: cell membranes
[19] = Agonist activity at rat adenine 1 receptor expressed in human 1321N1 cells assessed as inhibition of isoproterenol-induced [3H]cAMP formation at 50 uM by scintillation counting relative to adenine; format: functional; summary of the method: as §2

| Structure (SMILES) | Ki [1] [µM] | Ratio Ki [2] | inhibition [3] [%] | other results |
| --- | --- | --- | --- | --- |
| Nc1ccnc2[nH]cnc12 | 7.89 | 0.7 |  |  |
| NCCCNc1ncnc2[nH]cnc12 |  |  | 49 |  |
| CCn1cnc2c(N)nc(OCCc3ccccc3)nc21 |  |  | 7 |  |
| Nc1nc(OCCc2ccccc2)nc2[nH]cnc12 |  |  | 24 |  |
| Nc1ncnc2c1ncn2CC(N)C(=O)O (racemic) | 6.23 | 0.58 |  |  |
| Nc1nc(Cl)nc2c1ncn2[C@H]1C[C@H](O)[C@@H](CO)O1 |  |  | 9 |  |
| Nc1ncnc2c1ncn2C1CCCCC1 |  |  | -6 |  |
| OCCNc1ncnc2[nH]cnc12 | 100 | 4 |  | inhibition [4]: 58% |
| CCCCC#Cc1nc(N)c2ncn([C@@H]3O[C@H](CO)[C@@H](O)[C@H]3O)c2n1 |  |  | 5 |  |
| Nc1[nH]cnc2ncnc1-2 [ADENINE] | 0.0471 |  |  | inhibition [5]: Active; IC50 [6]: 0.00829 µM; Activity [7]: Dose-dependent effect; inhibition at 1 µM [8]: 35% |
| CCn1cnc2c(NCCc3ccccc3)ncnc21 |  |  | 3 |  |
| CCCSc1nc2c(N)ncnc2[nH]1 |  |  |  | inhibition [9]: 0% |
| CC(C)(C)OC(=O)NCCCNc1ncnc2[nH]cnc12 |  |  | 46 |  |
| CC(C)(C)OC(=O)NCCNc1ncnc2[nH]cnc12 |  |  | 21 |  |
| Nc1nc(C#Cc2ccccc2)nc2c1ncn2[C@@H]1O[C@H](CO)[C@@H](O)[C@H]1O |  |  | 0 |  |
| Nc1[nH]ccc2ncnc1-2 | 6.68 | 1 |  |  |
| CCCCOc1nc(N)c2ncn(CC)c2n1 |  |  | 4 |  |
| Nc1ncnc2[nH]c(N3CCCCC3)nc12 | 31.7 | 8.1 |  | inhibition [10]: Active; inhibition [11]: Active; inhibition [12]: Active |
| Nc1ncnc2c1ncn2CCN1CCOCC1 | 5.49 | 1.8 |  | inhibition [13]: Active; inhibition [10]: Active |

| Structure (SMILES) | Ki [1] [µM] | Ratio Ki [2] | inhibition [3] [%] | other results |
| --- | --- | --- | --- | --- |
| CCCCC(CC)n1cnc2c(N)ncnc21 (stereo not drawn) |  |  | 12 |  |
| Nc1ncnc2c1N=CC2 |  |  | 39 |  |
| Nc1ncnc2[nH]c(O)nc12 | 110 | 4.1 |  |  |
| CSc1nc2c(N)ncnc2[nH]1 |  |  |  | inhibition [9]: 10% |
| Nc1ncnc2[nH]c(C#Cc3ccccc3)nc12 |  |  |  | inhibition [9]: 19% |
| CCSc1nc2c(N)ncnc2[nH]1 |  |  |  | inhibition [9]: 0% |
| Nc1ncnc2c1ncn2CCC(=O)O | 18.5 | 0.9 |  |  |
| Nc1ncnc2[nH]c(N3CCNCC3)nc12 | 27.4 | 8.4 |  | Efficacy [14]: 52%; inhibition [10]: Active; Activity [15]: inactive |
| Nc1nc2[nH]cnc(N)c-2n1 | 0.0341 | 0.005 |  | inhibition [16]: Active; inhibition [10]: Active; Ratio Ki [17]: 190 |
| CC(=O)Nc1ncnc2[nH]cnc12 | 0.515 | 0.18 |  | Efficacy [14]: 77%; inhibition [10]: Active; Activity [15]: inactive; Ratio Ki [17]: 5.5 |
| Nc1ncnc2c1ncn2Cc1ccccc1 |  |  | 15 |  |
| Nc1ncnc2c1ncn2CCN1CCNCC1 | > 100 |  |  | inhibition [4]: 0%; inhibition [18]: 28% |
| NNc1ncnc2[nH]cnc12 | 17.5 | 13 |  |  |
| Nc1[nH]cnc2nc(NCc3ccccc3)nc1-2 | 32.9 | 4.9 |  |  |
| Nc1ncnc2[nH]c(N3CCCC3)nc12 | > 100 | > 2.4 |  | inhibition [4]: 18% |
| NCCNc1ncnc2[nH]cnc12 |  |  | 58 |  |
| Nc1ncnc2[nH]c(Sc3ccccc3)nc12 |  |  |  | inhibition [9]: 0% |
| Nc1ncnc2[nH]c(/C=C/c3ccccc3)nc12 | 12.2 | 0.67 |  |  |
| Nc1ncnc2ncn(Cc3ccccc3)c12 |  |  | 11 |  |

| Structure (SMILES) | Ki [1] [µM] | Ratio Ki [2] | inhibition [3] [%] | other results |
| --- | --- | --- | --- | --- |
| ONc1ncnc2[nH]cnc12 | 9.53 | 19 |  | Efficacy [19]: 51%; inhibition [10]: Active |
| Nc1ncnc2[nH]ccc12 |  |  | 21 |  |
| O=c1[nH]cnc2cc[nH]c12 |  |  | 0 |  |
| CCn1cnc2c(N)nc(Cl)nc21 |  |  | 1 |  |
| Nc1ncnc2c1ncn2CCc1ccncc1 | > 100 |  |  | inhibition [4]: 44%; inhibition [18]: 46% |
| Nc1ncnc2c1ncn2CCc1ccccc1 | 100 | 2 |  | inhibition [4]: 57% |
| Nc1ncnc2c1ncn2CCc1cccnc1 | > 100 | 1.3 |  | inhibition [4]: 41% |
| Nc1ncnc2[nH]c(-c3ccccc3)nc12 |  |  | 16 |  |
| CCn1cnc2c(NC3CCCC3)ncnc21 |  |  | 5 |  |
| Nc1nc(OCCC2CCCCC2)nc2[nH]cnc12 |  |  | -5 |  |
| Nc1ncnc2c1ncn2CCc1ccccn1 | 100 | > 22 |  | inhibition [4]: 58% |
| Nc1ncnc2c1ncn2[C@H]1C[C@H](O)[C@@H](CO)O1 [DEOXYADENOSINE] | > 100 | > 9 |  | inhibition [4]: 29% |
| Nc1nc(Cl)nc2c1ncn2[C@@H]1O[C@H](CO)[C@@H](O)[C@H]1O |  |  | 1 |  |
| CN(C)c1nc2c(N)ncnc2[nH]1 | 34.1 | 14.8 |  | inhibition at 250 µM ([14]; Rattus norvegicus, 1321-N1): 137%; inhibition [10]: Active |
| Nc1ncnc2[nH]c(-c3cccc(C(F)(F)F)c3)nc12 |  |  | 23 |  |
| CCOc1ncnc2c1ncn2C1CCCCC1 |  |  | -1 |  |
| CCNc1ncnc2[nH]cnc12 | 100 | 6 |  | inhibition [4]: 59% |
| CCn1cnc2c(OCCc3ccccc3)ncnc21 |  |  | 4 |  |
| CCn1cnc2c(N)nc(NCCc3ccccc3)nc21 |  |  | 3 |  |
